A selection: hits, their analogues and other compounds. The true share with any hit is near 2.1%.
STAT3 act-1 = IL-6 driven STAT3 reporter potentiators, primary screen, U3A cells, luciferase, luminescence, MLSCN library; activation (% of control), % at 5.6 µM; IL-6 STAT3-luciferase reporter; 100% = signal with IL-6 EC80 alone; AID 871, 2007; 0.91% of 190,000 active;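 active = activation above the screen-wide mean of compound activation plus 3 SD, cut at about 130% in these data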
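system = STAT3-luciferase reporter U3A cells | reagent = IL-6 stimulus at 33 ng/mL final | timing = 1 h compound pre-exposure, 6 h IL-6 stimulation, 37 °C | measured by = luminescence | evaluation = % activation versus median of IL-6-stimulated wells | control set = IL-6-only wells as 100% reference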
zVAD death inh = inhibitors of zVAD-triggered necroptosis, primary screen, L929 cells; L929 zVAD necroptosis rescue, ATP luminescence, 24 h; with zVAD 60 µM; 0.38% of 220,000 active; AID 1377, 2008; viability rescue, % at 10 µM;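 active = activation, scaled between plate controls, above about 75%, limit read from the data; inactive = activation under that limit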
STAT1 inh = STAT1 signaling inhibitors, primary screen, cell-based, HTS, luciferase reporter | NIH 3T3 STAT1-luciferase reporter, IFN-gamma, luminescence | inhibition, % at 5.5 µM | 0.35% of 200,000 active | AID 920, 2007;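 active = inhibition above a set limit, the mean inhibition across all tested compounds plus 3 SD, cut at about 34% in these data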
STAT3 inh-1 = IL-6 driven STAT3 reporter inhibitors, primary screen, U3A cells, luciferase, luminescence, MLSCN library; IL-6 STAT3-luciferase reporter; host cell line lacks STAT1; inhibition, % at 5.5 µM; 0.89% of 190,000 active;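 active = inhibition above the mean inhibition across all screened compounds plus 3 SD, cut at about 44% in these data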
TNF necrop inh = inhibitors of TNF-alpha triggered necroptosis, primary screen, cell-based, Jurkat FADD-/-, single concentration; AID 463075, 2010; 0.068% of 220,000 active; Jurkat FADD-/- TNF necroptosis rescue, ATP luminescence, 24 h; 0 = TNF only, 100 = no-TNF cells; activation (protection from cell death), % at 10 µM;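 active = activation, meaning protection from cell death, of at least 50% relative to plate controls; inactive = activation below 50%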;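 also: necroptosis triggered by 40 ng/mL TNF-alpha added together with compound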
STAT3 inh-2 = STAT3 reporter inhibitors, retest of hits, confirmation, U3A cells, luciferase, luminescence | 45% of 1,200 active | inhibition, % at 5.7 µM | AID 1265, 2008 | shares compounds with STAT3 inh-1 | IL-6 STAT3 luciferase reporter; cell line lacks STAT1;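 active = inhibition above the hit cutoff computed for the primary STAT3 screen, cut at about 44% in these data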
NFkB inh STAT3ct = NF-kB reporter inhibitors in human cells, confirmation, counter-screen for STAT3 inhibitor project, cell-based, HEK293T, luciferase, TNF-alpha stimulus. shares compounds with STAT3 inh-1. TNF-alpha induced. inhibition, % at 5.7 µM. 36% of 1,200 active. AID 1308, 2008;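 active = inhibition above the mean of solvent-only control wells plus 3 SD, cutoff set per campaign, cut at about 13% in these data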
STAT1 inh STAT3c = STAT1 reporter inhibitors, IFN-gamma induced, confirmation, counter-screen for STAT3 inhibitor project, cell-based, NIH 3T3, luciferase luminescence; NIH 3T3 STAT1-luciferase reporter; 27% of 1,200 active; inhibition, % at 5.7 µM; AID 1317, 2008; shares compounds with STAT3 inh-1;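 active = inhibition above the mean plus 3 SD of solvent-only control wells, limit set per screening run, cut at about 16% in these data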
STAT3 act-2 = STAT3 reporter potentiators, retest of hits, confirmation, U3A cells, luciferase, luminescence; potentiation (% of control), % at 5.7 µM; shares compounds with STAT3 act-1; IL-6 potentiation; U3A cells lack STAT1; 100 means same as IL-6 alone; AID 1267, 2008; 64% of 1,200 active;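 active = percent activation of the STAT3 luciferase reporter above a set limit taken from the earlier primary screen, cut at about 130% in these data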
NFkB act STAT3ct = NF-kB reporter activators in human cells, counter-screen for STAT3 activator project | AID 1309, 2008 | shares compounds with STAT3 act-1 | NF-kappaB reporter activation | activation (% of control), % at 5.7 µM | 11% of 1,200 active; in the data active = activation above about 120%;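 also: reporter induced by TNF-alpha stimulation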
STAT1 act = STAT1 reporter activators, IFN-gamma induced, counter-screen for STAT3 activator project, cell-based, NIH 3T3, luciferase luminescence | shares compounds with STAT3 act-1 | NIH 3T3 STAT1-luciferase reporter | activation (% of control), % at 5.7 µM | 13% of 1,200 active;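 active = activation above the solvent-only control well mean plus 3 SD, set per screening run, cut at about 120% in these data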
zVAD necrop conf = inhibitors of zVAD-triggered necroptosis in L929, confirmation, L929 cells, duplicate runs | 16% of 760 active | L929 zVAD-induced necroptosis rescue, ATP luminescence, 24 h | AID 463117, 2010 | shares compounds with zVAD death inh | activation (protection from necroptosis), % at 10 µM;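 active = mean protection from necroptosis of at least 50% over duplicate tests; inactive = mean protection below 50%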
Hits are given with their value; 0 = inactive; - = no result shown.

SMILES	STAT3 act-1	zVAD death inh	STAT1 inh	STAT3 inh-1	TNF necrop inh	others
CCCCn1c(=O)c(C(=O)Nc2ccccc2S(N)(=O)=O)c(O)c2ccccc21	0	0	0	0	0
c1ccc2[nH]c(CCNC3CCCCC3)nc2c1	137	0	0	0	0	STAT3 act-2=0;NFkB act STAT3ct=0;STAT1 act=0
Cc1cc(C)c(S(=O)(=O)NCC2CCC(C(=O)N3CCC4(CC3)OCCO4)CC2)c(C)c1 (stereo unspecified)	0	0	0	0	0
O=C1C(=O)c2cccc3cccc1c23	0	0	0	0	0
CSc1ccc(C(=O)C2CCCN(Cc3cc4ccccc4[nH]3)C2)cc1 (stereo unspecified)	141	0	0	0	0	STAT3 act-2=149;NFkB act STAT3ct=0;STAT1 act=0
COc1ccc2c(c1)CC1(CN2C)C(=O)NC(=O)N(c2ccc(C)cc2)C1=O (stereo unspecified)	0	0	0	0	0
C[N+]1=C(/C=C/Nc2ccccc2)C(C)(C)c2ccccc21	0	0	0	0	0
Cc1ncc([N+](=O)[O-])n1CCOc1nonc1N	0	0	0	0	0
COc1ccc(C(CC(=O)N2CCC3(CC2)OCCO3)NS(=O)(=O)c2ccc(OC)cc2)cc1 (stereo unspecified)	0	0	0	0	0
CN(C)C(=O)Oc1ccc(Br)cc1C(=O)Nc1ccc(F)c(Cl)c1	-	0	-	-	0
CNC(=O)Oc1cccc(-c2cn3cc(Cl)ccc3n2)c1	0	0	0	92	0	STAT3 inh-2=82;NFkB inh STAT3ct=0;STAT1 inh STAT3c=0
CCCC/C(=N\O)c1c[nH]c2ccccc12	141	0	0	0	0	STAT3 act-2=155;NFkB act STAT3ct=0;STAT1 act=0
COc1ccc(-c2nc3ccccc3c(=O)n2-c2ccc(OC)cc2)cc1	0	0	0	0	0
C1CNC2NCCNC2N1 (stereo unspecified)	0	0	0	0	0
Cc1nc2c(=O)n(C)c(=O)nc-2n(C)n1	0	0	92	107	0
Cc1nn(Cc2ccccc2)c(C)c1C(=O)OCC(=O)Nc1ccccc1SCC#N	138	0	0	0	0	STAT3 act-2=0;NFkB act STAT3ct=0;STAT1 act=0
CC1CCC[C@H](O)CCCCCc2cc(O)cc(O)c2C(=O)O1 (stereo partly specified)	0	0	0	0	0
CCn1nc(-c2ccccc2)nc2c(=O)n(C)c(=O)nc1-2	0	0	0	62	0	STAT3 inh-2=74;NFkB inh STAT3ct=49;STAT1 inh STAT3c=41
CNC(=O)Oc1ccc(-c2cn3cc(C)ccc3n2)cc1	0	0	82	106	0
Cc1cc(C)c(C(=O)CN2CCOCC2)c(C)c1	0	0	0	0	0
Cc1cccc(N2C(=O)NC(=O)/C(=C\c3cccn3-c3ccc(Cl)cc3)C2=O)c1	0	0	34	0	0
c1ccc2c(CCNC3CCCCC3)c[nH]c2c1	0	0	0	0	0
CC(=Nc1c(C)n(C)n(-c2ccccc2)c1=O)c1c(O)n(Cc2ccccc2)c(=O)[nH]c1=O	156	0	0	0	0	STAT3 act-2=0;NFkB act STAT3ct=0;STAT1 act=0
C[C@H]1CCC/C=C/C2C[C@H](O)CC2[C@H](O)/C=C/C(=O)O1 (stereo partly specified)	0	0	46	93	0
CCOP(=S)(OCC)SCC(=O)NC(C(=O)O)C(C)C (stereo unspecified)	0	0	0	0	0
SMILES	STAT3 act-1	zVAD death inh	STAT1 inh	STAT3 inh-1	TNF necrop inh	others
Cc1ccc(-n2c(O)c(/C=N/Nc3ccccc3)c(=O)[nH]c2=O)cc1C	-	0	-	-	0
O=C(COc1ccc(Br)cc1)N1CCN(Cc2c[nH]c3ccccc23)CC1	135	0	0	0	0
CCOc1ccccc1-n1c(O)c(C=Nc2c(C)n(C)n(-c3ccccc3)c2=O)c(=O)[nH]c1=O	0	0	0	0	0
COc1c(C)cc(C(=O)C2CCCN(Cc3cnc(C)s3)C2)cc1C (stereo unspecified)	0	0	0	0	0
COc1ccc2c(c1)CC1(CN2C)C(=O)NC(=O)N(c2ccc(F)cc2)C1=O (stereo unspecified)	150	0	0	0	0	STAT3 act-2=134;NFkB act STAT3ct=0;STAT1 act=0
COc1ccccc1C1C([N+](=O)[O-])=C(N)Oc2c1c(=O)oc1ccccc21 (stereo unspecified)	-	0	-	-	0
CC1CCC/C=C/C2CC(O)CC2C(O)/C=C/C(=O)O1 (stereo unspecified)	0	0	53	89	0
CCCCn1c(C)c(C(=O)O)c2cc(OC)ccc21	0	0	0	52	0	STAT3 inh-2=0;NFkB inh STAT3ct=0;STAT1 inh STAT3c=0
COc1ccc(N/N=C/c2c(O)n(-c3ccc(C)c(C)c3)c(=O)[nH]c2=O)cc1	0	-	0	48	0	STAT3 inh-2=0;NFkB inh STAT3ct=0;STAT1 inh STAT3c=0
O=C(c1cccc([N+](=O)[O-])c1)C12CN3CN(CN(C3)C1)C2	0	0	0	0	0
CN1/C(=C\C=C\C2=[N+](C)c3ccc4ccccc4c3C2(C)C)C(C)(C)c2ccccc21	0	0	72	103	0
C[C@H]1CCC[C@H](O)CCCCCc2cc(O)cc(O)c2C(=O)O1	0	0	0	0	0
C[C@H]1CCC[C@@H](O)CCC/C=C/c2cc(O)cc(O)c2C(=O)O1	0	79	0	60	0	STAT3 inh-2=48;NFkB inh STAT3ct=0;STAT1 inh STAT3c=0;zVAD necrop conf=0
O=C(Nc1ccncc1)c1cccn(Cc2ccccc2)c1=O	0	0	0	79	0	STAT3 inh-2=74;NFkB inh STAT3ct=17;STAT1 inh STAT3c=0

Assay outcomes (PubChem BioAssay)
